Reference: ChEMBL document CHEMBL1138845, “Design of non-nucleoside inhibitors of HIV-1 reverse transcriptase with improved drug resistance properties. 2” (J Med Chem, 2004)

Tests used:
[1] = test system: MT4; experiment: Inhibitory concentration against wild type human immunodeficiency virus type 1 was determined by MT-4 assay; type: functional, cell-based
[2] = test system: HeLa; experiment: Inhibitory concentration against human immunodeficiency virus type 1 (with V106A/Y181C resistant mutation) was determined in HeLa-CD4 MAGI assay; type: functional, cell-based
In short: (§1)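 Tested against a panel of recombinant, isogenic HIV-1 viruses, wild type and NNRTI-resistant strains carrying engineered single or double RT mutations. The readout was IC50.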

[3] = test system: HeLa; experiment: Inhibitory concentration against human immunodeficiency virus type 1 (with K103N/Y181C resistant mutation) was determined in HeLa-CD4 MAGI assay; type: functional, cell-based; in short: as §1
[4] = test system: MT4; experiment: Ratio of cytotoxic concentration to that of inhibitory concentration as selectivity index was determined by MT-4 assay; type: functional, Homo sapiens
In short: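 Index is the IC50 in uninfected MT4 cells divided by the antiviral IC50 in MT4 cells infected with wild-type HIV-1 or the nevirapine-resistant strain carrying RT mutation Y181C.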

[5] = test system: HeLa; experiment: Inhibitory concentration against human immunodeficiency virus type 1 (with G190A resistant mutation) was determined in HeLa-CD4 MAGI assay; type: functional, cell-based; in short: as §1
[6] = test system: HeLa; experiment: Inhibitory concentration against human immunodeficiency virus type 1 (with K103N resistant mutation) was determined in HeLa-CD4 MAGI assay; type: functional, cell-based; in short: as §1
[7] = test system: Human immunodeficiency virus 1; experiment: Inhibitory concentration against wild type human immunodeficiency virus type 1 was determined by recombinant virus assay; type: functional, organism-based
In short: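 Isogenic recombinant HIV-1 carrying wild-type RT, tested in parallel with a panel of NNRTI-resistant RT mutants built on the same background; activity reported as IC50.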

[8] = test system: HeLa; experiment: Inhibitory concentration against human immunodeficiency virus type 1 (with Y181C resistant mutation) was determined in HeLa-CD4 MAGI assay; type: functional, cell-based; in short: as §1
[9] = test system: HeLa; experiment: Inhibitory concentration against human immunodeficiency virus type 1 (with V108I resistant mutation) was determined in HeLa-CD4 MAGI assay; type: functional, cell-based; in short: as §1
[10] = test system: HeLa; experiment: Inhibitory concentration against human immunodeficiency virus type 1 (with V106A resistant mutation) was determined in HeLa-CD4 MAGI assay; type: functional, cell-based; in short: as §1
[11] = test system: HeLa; experiment: Inhibitory concentration against human immunodeficiency virus type 1 (with K103N/G190A resistant mutation) was determined in HeLa-CD4 MAGI assay; type: functional, cell-based; in short: as §1
[12] = test system: MT4; experiment: Inhibitory concentration against nevirapine resistant strain (with Y181C mutation in HIV-1 RT gene) of human immunodeficiency virus type 1 was determined by MT-4 assay; type: functional, cell-based
[13] = test system: HeLa; experiment: Inhibitory concentration against human immunodeficiency virus type 1 (with Y188C resistant mutation) was determined in HeLa-CD4 MAGI assay; type: functional, cell-based; in short: as §1
[14] = test system: HeLa; experiment: Inhibitory concentration against human immunodeficiency virus type 1 (with V108I/Y181C resistant mutation) was determined in HeLa-CD4 MAGI assay; type: functional, cell-based; in short: as §1
[15] = test system: HeLa; experiment: Inhibitory concentration against human immunodeficiency virus type 1 (with K103N/V108I resistant mutation) was determined in HeLa-CD4 MAGI assay; type: functional, cell-based; in short: as §1

SMILES | IC50 [1] | IC50 [2] | IC50 [3] | Ratio [4] | IC50 [5] | IC50 [6] | IC50 [7] | IC50 [8] | IC50 [9] | IC50 [10] | IC50 [11] | IC50 [12] | IC50 [13] | IC50 [14] | IC50 [15]
CC(C)c1c(O)nc2ccc(Cl)cc2c1OC#CC1CC1 | 24 nM | 120 nM | 620 nM | >8000 | 3 nM | 320 nM | 16 nM | 39 nM | 36 nM | 57 nM | 52 nM | 31 nM | 18 nM | 120 nM | 1200 nM
CCOc1c(O)nc2ccc(Cl)cc2c1OCC1CCC1 | 290 nM | > 2000 nM | > 2000 nM | >8000 | 170 nM | > 2000 nM | 340 nM | > 2000 nM | 890 nM | > 2000 nM | > 2000 nM | 2090 nM | 390 nM | > 2000 nM | > 2000 nM
CCCc1c(O)nc2ccc(Cl)cc2c1OC#CC1CC1 | 109 nM | 120 nM | 1800 nM | >8000 | 15 nM | > 2000 nM | 38 nM | 92 nM | 60 nM | 220 nM | 300 nM | 120 nM | 70 nM | 230 nM | 1400 nM
CCCc1c(O)nc2ccc(F)cc2c1OC#CC1CC1 | 72 nM | 380 nM | 1400 nM | >8000 | 21 nM | > 2000 nM | 66 nM | 1 nM | 160 nM | 440 nM | 490 nM | 81 nM | 290 nM | 370 nM | > 2000 nM
N#Cc1c(O)nc2ccccc2c1OCC1CCC1 | > 8000 nM | > 2000 nM | > 2000 nM | >8000 | > 2000 nM | > 2000 nM | > 2000 nM | > 2000 nM | > 2000 nM | > 2000 nM | > 2000 nM | > 8000 nM | > 2000 nM | > 2000 nM | > 2000 nM
CCc1c(O)nc2ccc(F)cc2c1OCC1CCC1 | 39 nM | > 2000 nM | > 2000 nM | >8000 | 110 nM | 270 nM | 89 nM | 390 nM | 250 nM | 1700 nM | 1100 nM | 230 nM | 130 nM | 870 nM | > 2000 nM
CCC(C)C#COc1c(C(C)C)c(O)nc2ccc(F)cc12 (stereo not given) | 17 nM | 130 nM | 640 nM | >6500 | 21 nM | 540 nM | 28 nM | 84 nM | 110 nM | 420 nM | 230 nM | 32 nM | 21 nM | 140 nM | > 2000 nM
CC(C)c1c(O)nc2ccc(Cl)cc2c1OCC1CCC1 | 29 nM | 1900 nM | > 2000 nM | >500 | 9 nM | 560 nM | 15 nM | 210 nM | 79 nM | 380 nM | 560 nM | 230 nM | 32 nM | 440 nM | > 2000 nM
CCOc1c(O)nc2ccc(F)cc2c1OCC1CCC1 | 470 nM | > 2000 nM | > 2000 nM | >8000 | 86 nM | > 2000 nM | 580 nM | > 2000 nM | 1500 nM | > 2000 nM | > 2000 nM | 1070 nM | 360 nM | > 2000 nM | > 2000 nM
CCCc1c(O)nc2ccc(Cl)cc2c1OCC1CCC1 | 72 nM | 630 nM | > 2000 nM | >40000 | 15 nM | 980 nM | 36 nM | > 2000 nM | 77 nM | 124 nM | 1300 nM | 390 nM | 16 nM | 600 nM | > 2000 nM
CCCc1c(O)nc2ccc(F)cc2c1OCC1CCC1 | 69 nM | 1700 nM | > 2000 nM | >8000 | 46 nM | 1800 nM | 63 nM | 240 nM | 290 nM | 1700 nM | > 2000 nM | 190 nM | 60 nM | 560 nM | > 2000 nM
CCCc1c(O)nc2ccc(Cl)cc2c1OC1CCC1 | 470 nM | > 2000 nM | > 2000 nM | >8000 | 220 nM | > 2000 nM | 300 nM | 1700 nM | 690 nM | > 2000 nM | > 2000 nM | 2500 nM | 290 nM | > 2000 nM | > 2000 nM
CCCc1c(O)nc2ccc(Cl)cc2c1OCC1CCCCC1 | 5100 nM | > 2000 nM | > 2000 nM | >40000 | 260 nM | > 2000 nM | 1200 nM | 690 nM | > 2000 nM | > 2000 nM | > 2000 nM | 1300 nM | 23 nM | 1000 nM | > 2000 nM
Cc1c(O)nc2ccc(F)cc2c1OCC1CCC1 | 990 nM | > 2000 nM | > 2000 nM | >8000 | 250 nM | > 2000 nM | 610 nM | > 2000 nM | 1700 nM | > 2000 nM | > 2000 nM | 3900 nM | 840 nM | > 2000 nM | > 2000 nM
CC(C)c1c(O)nc2ccc(F)cc2c1OCC1CCC1 | 26 nM | > 2000 nM | > 2000 nM | >500 | 16 nM | 1700 nM | 49 nM | 280 nM | 440 nM | 1900 nM | 530 nM | 230 nM | 30 nM | 700 nM | > 2000 nM
CCc1c(O)nc2ccc(F)cc2c1OC#CC1CC1 | 25 nM | 230 nM | 300 nM | >8000 | 6 nM | 420 nM | 25 nM | 24 nM | 60 nM | 340 nM | 68 nM | 15 nM | 100 nM | 130 nM | 240 nM
CCCc1c(O)nc2ccc(Cl)cc2c1OCC1CC1 | 1100 nM | > 2000 nM | > 2000 nM | >40000 | 49 nM | > 2000 nM | 120 nM | 210 nM | 200 nM | 630 nM | > 2000 nM | 8300 nM | 89 nM | 1700 nM | > 2000 nM
CCCc1c(O)nc2cc(OC)ccc2c1OCC1CCC1 | > 8000 nM | > 2000 nM | > 2000 nM | >8000 | > 2000 nM | > 2000 nM | > 2000 nM | > 2000 nM | > 2000 nM | > 2000 nM | > 2000 nM | > 8000 nM | > 2000 nM | > 2000 nM | > 2000 nM
